In ChEMBL document CHEMBL3085628, “Identification of CB1/CB2 ligands from Zanthoxylum bungeanum” (J Nat Prod, 2013):

Tests used:
Cannabinoid receptor 1 [1] = molecular target: T1, Cannabinoid receptor 1 (Homo sapiens, UniProt P21554); assay: Inhibition of human CB1 receptor internalization expressed in CHO cells assessed as inhibition of [3H]-Win55212-2 uptake preincubated for 1 hr followed by radioligand addition measured after 1 hr by liquid scintillation counting analysis relative to control; format: cell-based; parameters: concentration or dose not given beside the values; details: concentration not given here
T1 sequence (P21554 whole entry): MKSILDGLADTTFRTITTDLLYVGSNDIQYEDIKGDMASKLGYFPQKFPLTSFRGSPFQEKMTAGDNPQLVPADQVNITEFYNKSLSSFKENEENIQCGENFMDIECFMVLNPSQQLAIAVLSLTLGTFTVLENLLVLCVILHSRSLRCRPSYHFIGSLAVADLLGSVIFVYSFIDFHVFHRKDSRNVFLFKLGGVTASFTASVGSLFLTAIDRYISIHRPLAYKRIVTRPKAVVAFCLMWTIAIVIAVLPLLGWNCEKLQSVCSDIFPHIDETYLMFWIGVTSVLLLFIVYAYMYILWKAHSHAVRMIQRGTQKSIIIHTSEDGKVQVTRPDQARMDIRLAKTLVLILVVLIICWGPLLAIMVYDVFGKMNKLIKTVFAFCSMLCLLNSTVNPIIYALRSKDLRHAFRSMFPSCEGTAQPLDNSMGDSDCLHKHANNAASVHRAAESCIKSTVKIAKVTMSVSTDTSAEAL
Method in brief: (§1)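 CHO cells stably expressing human CB1 or CB2 grown 24 h at 2.0 × 10^5 cells/mL in DMEM/F12 with 10% FBS. They were preincubated 1 h with serial dilutions (top 5.0 μM for CB1, 10 μM for CB2; DMSO <0.1% final), then given 1 h 10 nM [3H]-Win 55,212-2 (CB1) or 2 nM [3H]-CP 55,940 (CB2). Cells were washed, NaOH-lysed and scintillation-counted. Uptake normalized to no-compound wells; sigmoid fit; mean ± SE, n = 6.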

Cannabinoid receptor 2 [2] = molecular target: T2, Cannabinoid receptor 2 (Homo sapiens, UniProt P34972); assay: Inhibition of human CB2 receptor internalization expressed in CHO cells assessed as inhibition of [3H]-CP55940 uptake preincubated for 1 hr followed by radioligand addition measured after 1 hr by liquid scintillation counting analysis relative to control; format: cell-based; parameters: concentration or dose not given beside the values; details: concentration not given here; method in brief: as §1
T2 sequence (P34972 whole entry): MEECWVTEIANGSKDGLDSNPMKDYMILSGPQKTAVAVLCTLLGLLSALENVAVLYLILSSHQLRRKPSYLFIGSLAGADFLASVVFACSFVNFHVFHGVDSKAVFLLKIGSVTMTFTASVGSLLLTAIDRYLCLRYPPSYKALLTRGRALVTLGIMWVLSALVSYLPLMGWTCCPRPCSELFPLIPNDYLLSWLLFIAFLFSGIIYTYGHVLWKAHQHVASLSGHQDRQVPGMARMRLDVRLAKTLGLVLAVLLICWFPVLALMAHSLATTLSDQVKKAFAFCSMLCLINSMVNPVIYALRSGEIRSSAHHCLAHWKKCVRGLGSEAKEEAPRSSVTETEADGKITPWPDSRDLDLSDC

Cannabinoid receptor 1 [3] = molecular target: T1, Cannabinoid receptor 1; assay: Displacement of [3H]-Win55212-2 from human CB1 receptor expressed in CHO cells preincubated for 1 hr followed by radioligand addition measured after 1 hr by liquid scintillation counting analysis; format: cell-based; method in brief: as §1
Homo sapiens = species: Homo sapiens; assay: Selectivity ratio of IC50 for human CB1 receptor to IC50 for human CB2 receptor
Cannabinoid receptor 2 [4] = molecular target: T2, Cannabinoid receptor 2; assay: Displacement of [3H]-CP55940 from human CB2 receptor expressed in CHO cells preincubated for 1 hr followed by radioligand addition measured after 1 hr by liquid scintillation counting analysis; format: cell-based; method in brief: as §1
Cannabinoid receptor 2 [5] = molecular target: T2, Cannabinoid receptor 2; assay: Agonist activity at CB2 receptor (unknown origin) at 10 uM after 90 to 180 mins by beta-arrestin assay relative to control
[6] = molecular target: Histamine H4 receptor (Homo sapiens) (UniProt Q9H3N8); assay: Agonist activity at HRH4 (unknown origin) at 10 uM after 90 to 180 mins by beta-arrestin assay relative to control
[7] = molecular target: T3, Prolactin-releasing peptide receptor (Homo sapiens) (UniProt P49683); assay: Antagonist activity at PRLHR (unknown origin) at 10 uM after 3 to 5 hrs by beta-arrestin assay relative to control
T3 sequence (whole entry): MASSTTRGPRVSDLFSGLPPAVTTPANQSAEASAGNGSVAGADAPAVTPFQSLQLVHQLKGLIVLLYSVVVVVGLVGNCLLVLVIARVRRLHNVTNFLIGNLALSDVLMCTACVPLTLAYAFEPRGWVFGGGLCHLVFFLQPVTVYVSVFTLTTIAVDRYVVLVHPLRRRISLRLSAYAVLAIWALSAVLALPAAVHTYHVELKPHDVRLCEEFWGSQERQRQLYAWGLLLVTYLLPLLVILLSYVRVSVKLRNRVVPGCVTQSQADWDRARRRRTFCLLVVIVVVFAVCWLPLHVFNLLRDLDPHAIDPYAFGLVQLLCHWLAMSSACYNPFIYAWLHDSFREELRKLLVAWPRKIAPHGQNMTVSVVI

[8] = molecular target: T4, Follicle-stimulating hormone receptor (Homo sapiens) (UniProt P23945); assay: Antagonist activity at FSHR (unknown origin) at 10 uM after 3 to 5 hrs by beta-arrestin assay relative to control
T4 sequence (whole entry): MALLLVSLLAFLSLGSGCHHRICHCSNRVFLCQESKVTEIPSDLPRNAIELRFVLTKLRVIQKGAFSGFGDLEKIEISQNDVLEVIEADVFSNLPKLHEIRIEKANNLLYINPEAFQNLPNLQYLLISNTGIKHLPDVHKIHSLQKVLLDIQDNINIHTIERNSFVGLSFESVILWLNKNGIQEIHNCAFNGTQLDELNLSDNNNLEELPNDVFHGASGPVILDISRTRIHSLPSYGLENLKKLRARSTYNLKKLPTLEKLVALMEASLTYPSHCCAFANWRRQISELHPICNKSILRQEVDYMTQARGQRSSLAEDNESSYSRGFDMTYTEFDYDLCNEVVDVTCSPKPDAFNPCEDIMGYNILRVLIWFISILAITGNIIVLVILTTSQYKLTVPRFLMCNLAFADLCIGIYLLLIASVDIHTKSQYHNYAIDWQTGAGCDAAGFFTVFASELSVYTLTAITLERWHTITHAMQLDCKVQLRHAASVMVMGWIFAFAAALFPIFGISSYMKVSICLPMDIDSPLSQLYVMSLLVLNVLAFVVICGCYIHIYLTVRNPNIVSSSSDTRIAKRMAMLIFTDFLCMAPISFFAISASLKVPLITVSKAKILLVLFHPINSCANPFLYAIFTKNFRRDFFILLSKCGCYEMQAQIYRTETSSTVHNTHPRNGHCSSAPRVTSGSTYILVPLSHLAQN

[9] = molecular target: T5, Relaxin-3 receptor 1 (Homo sapiens) (UniProt Q9NSD7); assay: Agonist activity at RXFP3 (unknown origin) at 10 uM after 90 to 180 mins by beta-arrestin assay relative to control
T5 sequence (whole entry): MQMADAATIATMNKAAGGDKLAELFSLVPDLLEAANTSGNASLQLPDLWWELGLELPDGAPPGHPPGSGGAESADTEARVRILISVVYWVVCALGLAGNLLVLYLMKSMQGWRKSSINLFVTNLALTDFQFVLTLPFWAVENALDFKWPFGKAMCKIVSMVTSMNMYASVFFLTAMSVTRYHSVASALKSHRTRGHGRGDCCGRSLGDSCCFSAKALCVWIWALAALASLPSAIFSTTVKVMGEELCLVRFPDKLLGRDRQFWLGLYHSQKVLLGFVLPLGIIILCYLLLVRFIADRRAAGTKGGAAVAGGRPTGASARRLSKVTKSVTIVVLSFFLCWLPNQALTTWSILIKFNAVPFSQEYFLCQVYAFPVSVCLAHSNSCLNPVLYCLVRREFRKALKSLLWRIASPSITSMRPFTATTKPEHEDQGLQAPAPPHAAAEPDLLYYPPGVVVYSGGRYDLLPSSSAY

Cannabinoid receptor 1 [10] = molecular target: T1, Cannabinoid receptor 1; assay: Agonist activity at CB1 receptor (unknown origin) at 10 uM after 90 to 180 mins by beta-arrestin assay relative to control
Cannabinoid receptor 2 [11] = molecular target: T2, Cannabinoid receptor 2; assay: Antagonist activity at CB2 receptor (unknown origin) at 10 uM after 3 to 5 hrs by beta-arrestin assay relative to control
[12] = molecular target: T6, G-protein coupled receptor 151 (Homo sapiens) (UniProt Q8TDV0); assay: Agonist activity at GPR151 (unknown origin) expressed in CHO-K1 cells at 10 uM after 90 to 180 mins by beta-arrestin assay relative to control; format: cell-based
T6 sequence (whole entry): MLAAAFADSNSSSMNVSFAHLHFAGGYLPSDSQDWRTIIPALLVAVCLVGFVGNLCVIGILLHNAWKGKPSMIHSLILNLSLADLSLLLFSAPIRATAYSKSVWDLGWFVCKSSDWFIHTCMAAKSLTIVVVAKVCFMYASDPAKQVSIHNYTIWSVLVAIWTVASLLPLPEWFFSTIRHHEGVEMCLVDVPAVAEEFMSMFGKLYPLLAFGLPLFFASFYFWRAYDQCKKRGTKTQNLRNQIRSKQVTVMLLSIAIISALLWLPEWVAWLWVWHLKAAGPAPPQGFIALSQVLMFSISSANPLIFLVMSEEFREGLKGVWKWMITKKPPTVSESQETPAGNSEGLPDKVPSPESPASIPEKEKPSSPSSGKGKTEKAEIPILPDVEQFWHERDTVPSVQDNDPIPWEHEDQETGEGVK

Cannabinoid receptor 1 [13] = molecular target: T1, Cannabinoid receptor 1; assay: Antagonist activity at CB1 receptor (unknown origin) at 10 uM after 3 to 5 hrs by beta-arrestin assay relative to control
Cannabinoid receptor 2 [14] = molecular target: T2, Cannabinoid receptor 2; assay: Agonist activity at CB2 receptor (unknown origin) after 90 to 180 mins by beta-arrestin assay
[15] = molecular target: G-protein coupled receptor 55 (Homo sapiens) (UniProt Q9Y2T6); assay: Agonist activity at GPR55 (unknown origin) expressed in CHO-K1 cells at 10 uM after 90 to 180 mins by beta-arrestin assay relative to control; format: cell-based
G-protein coupled receptor 55 (Homo sapiens), sequence (Q9Y2T6 whole entry): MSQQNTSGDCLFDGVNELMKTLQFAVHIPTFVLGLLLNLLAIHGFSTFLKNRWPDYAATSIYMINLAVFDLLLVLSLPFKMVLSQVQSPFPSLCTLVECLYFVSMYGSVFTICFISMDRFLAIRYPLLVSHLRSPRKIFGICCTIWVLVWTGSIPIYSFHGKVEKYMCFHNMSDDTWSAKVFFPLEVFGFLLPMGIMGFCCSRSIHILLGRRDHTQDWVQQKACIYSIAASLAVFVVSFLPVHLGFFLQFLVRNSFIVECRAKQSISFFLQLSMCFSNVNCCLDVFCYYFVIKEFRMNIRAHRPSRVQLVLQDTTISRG

[16] = molecular target: Prostaglandin E2 receptor EP2 subtype (Homo sapiens) (UniProt P43116); assay: Agonist activity at PTGER2 (unknown origin) at 10 uM after 90 to 180 mins by beta-arrestin assay relative to control
Prostaglandin E2 receptor EP2 subtype (Homo sapiens), sequence (P43116 whole entry): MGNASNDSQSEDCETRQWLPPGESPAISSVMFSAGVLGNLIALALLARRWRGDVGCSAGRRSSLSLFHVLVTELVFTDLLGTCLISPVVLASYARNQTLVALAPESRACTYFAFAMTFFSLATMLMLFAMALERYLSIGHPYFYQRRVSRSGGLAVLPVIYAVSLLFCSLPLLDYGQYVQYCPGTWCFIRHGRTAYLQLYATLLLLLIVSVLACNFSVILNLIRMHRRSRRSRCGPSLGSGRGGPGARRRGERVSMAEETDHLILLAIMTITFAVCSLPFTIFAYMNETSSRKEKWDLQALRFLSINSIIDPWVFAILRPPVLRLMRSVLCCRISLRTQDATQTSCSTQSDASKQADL

[17] = molecular target: T7, Probable G-protein coupled receptor 132 (Homo sapiens) (UniProt Q9UNW8); assay: Agonist activity at GPR132 (unknown origin) expressed in CHO-K1 cells at 10 uM after 90 to 180 mins by beta-arrestin assay relative to control; format: cell-based
T7 sequence (whole entry): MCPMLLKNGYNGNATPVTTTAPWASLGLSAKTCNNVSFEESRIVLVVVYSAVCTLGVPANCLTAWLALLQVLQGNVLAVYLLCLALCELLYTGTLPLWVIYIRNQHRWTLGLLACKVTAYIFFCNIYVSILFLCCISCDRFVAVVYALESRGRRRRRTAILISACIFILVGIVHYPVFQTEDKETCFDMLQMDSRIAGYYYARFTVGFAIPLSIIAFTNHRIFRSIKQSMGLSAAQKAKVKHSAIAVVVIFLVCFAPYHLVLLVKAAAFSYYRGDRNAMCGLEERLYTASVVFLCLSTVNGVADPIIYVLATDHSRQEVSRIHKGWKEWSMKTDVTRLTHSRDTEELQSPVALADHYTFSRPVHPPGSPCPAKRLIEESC

[18] = molecular target: T4, Follicle-stimulating hormone receptor (Homo sapiens); assay: Agonist activity at FSHR (unknown origin) at 10 uM after 90 to 180 mins by beta-arrestin assay relative to control
[19] = molecular target: T3, Prolactin-releasing peptide receptor (Homo sapiens); assay: Agonist activity at PRLHR (unknown origin) at 10 uM after 90 to 180 mins by beta-arrestin assay relative to control

Row | inhibition (Cannabinoid receptor 1 [1]) [%] | inhibition (Cannabinoid receptor 2 [2]) [%] | IC50 (Cannabinoid receptor 1 [3]) [nM] | Ratio IC50 (Homo sapiens) | IC50 (Cannabinoid receptor 2 [4]) [nM] | Compound | also measured
1 | 39 | 34 | 1390 | 6.2 | 224 | C/C=C/C=C/C=C/CC/C=C/C=C/C(=O)NCC(C)(C)O | –
2 | – | – | 9 | – | 131 | C/C=C/C=C/C=C/CC/C=C/C(=O)NCC(C)(C)O | –
3 | 76 | 65 | 41 | 0.24 | 168 | C/C=C/C=C/C=C\CC/C=C/C(=O)NCC(C)(O)CO (centres undefined) | –
4 | – | – | 7400 | – | 59 | C/C=C/C=C/C=C\CC/C=C/C(=O)NCC(C)(C)O | –
5 | 31 | 65 | 184 | 0.9 | 197 | C/C=C/C=C/C=C\CC/C=C/C=C/C(=O)NCC(C)(C)O | –
6 | 30 | 73 | 4600 | 2560 | 2 | CCCCCCCCC/C=C/C=C/C(=O)NCC(C)(C)O [TETRAHYDROBUNGEANOOL] | –

Row | Compound | inhibition (Cannabinoid receptor 1 [1]) [%] | inhibition (Cannabinoid receptor 2 [2]) [%] | IC50 (Cannabinoid receptor 1 [3]) [nM] | Ratio IC50 (Homo sapiens) | IC50 (Cannabinoid receptor 2 [4]) [nM] | also measured
7 | CC/C=C/C/C=C\CC/C=C/C=C/C(=O)NCC(C)(C)O | 45 | 62 | 2400 | 0.26 | 9100 | –
8 | C/C=C/C=C/C=C/CC/C=C/C=C/C(=O)NCC(C)C | 37 | 57 | 100 | 0.15 | 664 | % activity (Cannabinoid receptor 2 [5]): 64%; Activity [6]: 18%; inhibition [7]: 52%; inhibition [8]: 68%; Activity [9]: 18%; Activity (Cannabinoid receptor 1 [10]): 5%; inhibition (Cannabinoid receptor 2 [11]): 15%; Activity [12]: 76%; inhibition (Cannabinoid receptor 1 [13]): 72%; EC50 (Cannabinoid receptor 2 [14]): 41.7 nM; Activity [15]: 67%; Activity [16]: 7%; Activity [17]: 61%; Activity [18]: 5%; Activity [19]: 5%
